Consider four molecules from ChEMBL document CHEMBL1806456, “Chemistry of ecteinascidins. Part 3: preparation of 2'-N-acyl derivatives of ecteinascidin 770 and evaluation of cytotoxicity” (Bioorg Med Chem, 2011).

Some results are limits rather than exact numbers.

Holding throughout (assay type): functional, cell-based
The subject of one assay is HCT-116. As to the kind of experiment: Cytotoxicity against human HCT116 cells after 4 days by MTT assay. As to conditions: HCT-116, 96 h. A digest of the protocol:
(§1)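 Cells seeded as single-cell suspension, 2 × 10³ cells/well, onto serially diluted compounds in microplates; cultured 4 d. Viable cells counted with a cell counting kit. IC50 taken as concentration giving 50% growth inhibition relative to untreated control.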

For another assay, the system named is QG-56. The experiment in a line: Cytotoxicity against human QG56 cells after 4 days by MTT assay. As to conditions: QG-56, 96 h. Summed up: as §1
The subject of a further assay is DU-145. As to the kind of experiment: Cytotoxicity against human DU145 cells after 4 days by MTT assay. The note with it: DU-145, 96 h. Summed up:
as §1

`COc1cc2c(cc1O)CCN(C(=O)c1c[nH]c3ccccc13)[C@]21CS[C@@H]2c3c(OC(C)=O)c(C)c4c(c3[C@@H](COC1=O)N1[C@@H]2[C@H]2c3c(cc(C)c(OC)c3O)C[C@@H]([C@@H]1C#N)N2C)OCO4`: the IC50 in the assay on HCT-116 was determined as 0.16 nM; in the assay on QG-56, 0.46 nM; with DU-145 it was 0.45 nM.

With `C=CCOc1cc2c(cc1OC)[C@@]1(CS[C@@H]3c4c(OC(C)=O)c(C)c5c(c4[C@@H](COC1=O)N1[C@@H]3[C@H]3c4c(cc(C)c(OC)c4OCC=C)C[C@@H]([C@@H]1C#N)N3C)OCO5)NCC2`, the IC50 in the assay on HCT-116 was 54 nM; in the assay on QG-56 it was 160 nM; in the assay with DU-145 it was 100 nM.

Regarding `C=CCOc1cc2c(cc1OC)[C@@]1(CS[C@@H]3c4c(OC(C)=O)c(C)c5c(c4[C@@H](COC1=O)N1[C@@H]3[C@H]3c4c(cc(C)c(OC)c4OCC=C)C[C@@H]([C@@H]1C#N)N3C)OCO5)N(C(=O)c1c[nH]c3ccccc13)CC2`, the IC50 with HCT-116 was 0.45 nM; with QG-56, > 1000 nM; with DU-145 it was > 1000 nM.

On to `COc1cc2c(cc1O)CCN[C@]21CS[C@@H]2c3c(OC(C)=O)c(C)c4c(c3[C@H](COC1=O)N1[C@@H]2[C@H]2c3c(cc(C)c(OC)c3O)C[C@@H]([C@@H]1C#N)N2C)OCO4` [ECTEINASCIDIN 770], for which the values for the IC50 in the assay with HCT-116, in the assay on QG-56 and with DU-145 were 0.6 nM, 2.4 nM and 0.81 nM, respectively.
